# Experimental data: ChEMBL document CHEMBL4145626, “Chemical Constituents of Apios americana Tubers and Their Inhibitory Activities on Nitric Oxide Production in Lipopolysaccharide-Stimulated RAW 264.7 Macrophages” (J Nat Prod, 2018)
# System: RAW264.7
# Assay: Inhibition of LPS-induced nitric oxide production in mouse RAW264.7 cells pretreated for 1 hr followed by LPS-stimulation and measured after 24 hrs by Griess assay
# Format: functional, cell-based
# In short: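 RAW 264.7 macrophages seeded at 0.9 × 10^5 cells/mL and grown 24 h; pretreated with compound 1 h, then stimulated with LPS (1 μg/mL) for 24 h. Accumulated nitrite in medium measured with Griess reagent as NO indicator. IC50 = concentration giving 50% decrease in NO production; means of three independent experiments. NIL (10 μM) as positive control; MTT viability assay run in parallel.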
row,Structure (SMILES),IC50 [µM]
1,O=c1c(-c2ccc(O[C@@H]3O[C@H](CO)[C@@H](O)[C@H](O)[C@H]3O)cc2O)coc2cc(O[C@@H]3O[C@H](CO)[C@@H](O)[C@H](O)[C@H]3O)cc(O)c12,0.71
2,O=c1c(-c2ccc(O)cc2)coc2cc(O[C@@H]3O[C@H](CO[C@@H]4O[C@H](CO)[C@@H](O)[C@H](O)[C@H]4O)[C@@H](O)[C@H](O)[C@H]3O)cc(O)c12,> 1
3,O=c1c(-c2ccc(O)cc2O)coc2cc(O[C@@H]3O[C@H](CO)[C@@H](O)[C@H](O)[C@H]3O)cc(O)c12,> 1
4,COc1cc(O)cc2c1C(=O)[C@]1(O)c3ccc(O)cc3O[C@@H]1O2,0.38
5,O=c1c(-c2ccc(O)cc2)coc2cc(O)cc(O)c12 [GENISTEIN],> 1
6,COc1cc(O)cc2occ(-c3ccc(O)cc3O)c(=O)c12,0.6
7,O=c1c(-c2ccc(O)cc2O)coc2cc(O[C@@H]3O[C@H](CO[C@@H]4O[C@H](CO)[C@@H](O)[C@H](O)[C@H]4O)[C@@H](O)[C@H](O)[C@H]3O)cc(O)c12,0.6
8,O=c1c(-c2ccc(O)cc2)coc2cc(O[C@@H]3O[C@H](CO[C@@H]4O[C@H](CO[C@@H]5O[C@H](CO)[C@@H](O)[C@H](O)[C@H]5O)[C@@H](O)[C@H](O)[C@H]4O)[C@@H](O)[C@H](O)[C@H]3O)cc(O)c12,> 1
9,COc1cc(O[C@@H]2O[C@H](CO)[C@@H](O)[C@H](O)[C@H]2O)cc2occ(-c3ccc(O)cc3O)c(=O)c12,> 1
10,COc1cc(O[C@@H]2O[C@H](CO)[C@@H](O)[C@H](O)[C@H]2O)cc2occ(-c3ccc(O[C@@H]4O[C@H](CO)[C@@H](O)[C@H](O)[C@H]4O)cc3O)c(=O)c12,0.42
11,CC(=N)NCCCC[C@H](N)C(=O)O [L-NIL],1.55
12,COc1cc(O)cc2occ(-c3ccc(O)cc3)c(=O)c12,> 1
13,COc1cc(O[C@@H]2O[C@H](CO)[C@@H](O)[C@H](O)[C@H]2O)cc2occ(-c3ccc(O)cc3)c(=O)c12,> 1
14,COc1cc(O)cc2occ(-c3ccc(O[C@@H]4O[C@H](CO)[C@@H](O)[C@H](O)[C@H]4O)cc3O)c(=O)c12,0.47
15,COc1cc(-c2coc3cc(O[C@@H]4O[C@H](CO)[C@@H](O)[C@H](O)[C@H]4O)cc(OC)c3c2=O)ccc1O,> 1
16,O=c1c(-c2ccc(O)cc2O)coc2cc(O)cc(O)c12,> 1
17,COc1cc(-c2coc3cc(O)cc(OC)c3c2=O)ccc1O,> 1
18,NC(=O)NC1NC(=O)NC1=O (stereo unspecified) [ALLANTOIN],0.5
19,O=c1c2c(O)cc(O)cc2oc2oc3cc(O)ccc3c12,> 1
20,O=c1c(-c2ccc(O[C@@H]3O[C@H](CO)[C@@H](O)[C@H](O)[C@H]3O)cc2O)coc2cc(O)cc(O)c12,> 1
21,O=c1c(-c2ccc(O)cc2)coc2cc(O[C@@H]3O[C@H](CO)[C@@H](O)[C@H](O)[C@H]3O)cc(O)c12 [GENISTIN],> 1
